Assay results: ChEMBL document CHEMBL1926642, “Relevance of the C-5 position to schweinfurthin induced cytotoxicity” (2011)

Legend:
Type in all cases: functional
[1] = tested on: A549; assay: Cytotoxicity against human A549/ATCC cells assessed as cell growth at 10 uM after 48 hrs by sulforhodamine B assay relative to control; details: A549, 48 h, read-out: Activity
In short: (§1)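 Compounds went through the NCI 60 cell-line screen, whose current protocol tests first at a single dose.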

[2] = tested on: SF-539; assay: Cytotoxicity against human SF539 cells assessed as cell growth at 10 uM after 48 hrs by sulforhodamine B assay relative to control; details: SF-539, 48 h, read-out: Activity; in short: as §1
[3] = tested on: DU-145; assay: Cytotoxicity against human DU145 cells assessed as cell growth at 10 uM after 48 hrs by sulforhodamine B assay relative to control; details: DU-145, 48 h, read-out: Activity; in short: as §1
[4] = tested on: SF-295; assay: Cytotoxicity against human SF295 cells assessed as cell growth at 10 uM after 48 hrs by sulforhodamine B assay relative to control; details: SF-295, 48 h, read-out: Activity; in short: as §1
[5] = tested on: BT-549; assay: Cytotoxicity against human BT549 cells assessed as cell growth at 10 uM after 48 hrs by sulforhodamine B assay relative to control; details: BT-549, 48 h, read-out: Activity; in short: as §1
[6] = tested on: SF-268; assay: Cytotoxicity against human SF268 cells assessed as cell growth at 10 uM after 48 hrs by sulforhodamine B assay relative to control; details: SF-268, 48 h, read-out: Activity; in short: as §1
[7] = tested on: NCI-H460; assay: Cytotoxicity against human NCI-H460 cells assessed as cell growth at 10 uM after 48 hrs by sulforhodamine B assay relative to control; details: NCI-H460, 48 h, read-out: Activity; in short: as §1
[8] = tested on: HOP-62; assay: Cytotoxicity against human HOP62 cells assessed as cell growth at 10 uM after 48 hrs by sulforhodamine B assay relative to control; details: HOP-62, 48 h, read-out: Activity; in short: as §1
[9] = tested on: KM12; assay: Cytotoxicity against human KM12 cells assessed as cell growth at 10 uM after 48 hrs by sulforhodamine B assay relative to control; details: KM12, 48 h, read-out: Activity; in short: as §1
[10] = tested on: NCI/ADR-RES; assay: Cytotoxicity against human NCI/ADR-RES cells assessed as cell growth at 10 uM after 48 hrs by sulforhodamine B assay relative to control; details: read-out: Activity; in short: as §1
[11] = tested on: RPMI-8226; assay: Cytotoxicity against human RPMI8226 cells assessed as cell growth at 10 uM after 48 hrs by sulforhodamine B assay relative to control; details: RPMI-8226, 48 h, read-out: Activity; in short: as §1
[12] = tested on: HT-29; assay: Cytotoxicity against human HT-29 cells assessed as cell growth at 10 uM after 48 hrs by sulforhodamine B assay relative to control; details: HT-29, 48 h, read-out: Activity; in short: as §1
[13] = tested on: T47D; assay: Cytotoxicity against human T47D cells assessed as cell growth at 10 uM after 48 hrs by sulforhodamine B assay relative to control; details: read-out: Activity
[14] = tested on: MDA-MB-435; assay: Cytotoxicity against human MDA-MB-435 cells assessed as cell growth at 10 uM after 48 hrs by sulforhodamine B assay relative to control; details: MDA-MB-435, 48 h, read-out: Activity; in short: as §1
[15] = tested on: MOLT-4; assay: Cytotoxicity against human MOLT4 cells assessed as cell growth at 10 uM after 48 hrs by sulforhodamine B assay relative to control; details: MOLT-4, 48 h, read-out: Activity; in short: as §1
[16] = Cytotoxicity against human Hs 578T cells assessed as cell growth at 10 uM after 48 hrs by sulforhodamine B assay relative to control; details: read-out: Activity; in short: as §1
[17] = tested on: SK-MEL-28; assay: Cytotoxicity against human SK-MEL-28 cells assessed as cell growth at 10 uM after 48 hrs by sulforhodamine B assay relative to control; details: SK-MEL-28, 48 h, read-out: Activity; in short: as §1
[18] = tested on: A498; assay: Cytotoxicity against human A498 cells assessed as cell growth at 10 uM after 48 hrs by sulforhodamine B assay relative to control; details: A498, 48 h, read-out: Activity; in short: as §1
[19] = tested on: SN12C; assay: Cytotoxicity against human SN12C cells assessed as cell growth at 10 uM after 48 hrs by sulforhodamine B assay relative to control; details: read-out: Activity; in short: as §1
[20] = tested on: NCI-H226; assay: Cytotoxicity against human NCI-H226 cells assessed as cell growth at 10 uM after 48 hrs by sulforhodamine B assay relative to control; details: NCI-H226, 48 h, read-out: Activity; in short: as §1
[21] = tested on: HL-60(TB); assay: Cytotoxicity against human HL-60(TB) cells assessed as cell growth at 10 uM after 48 hrs by sulforhodamine B assay relative to control; details: HL-60, 48 h, read-out: Activity
In short: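 Tested in the NCI 60 cell-line screen, where the current protocol starts with testing at a single dose.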

[22] = tested on: UACC-257; assay: Cytotoxicity against human UACC257 cells assessed as cell growth at 10 uM after 48 hrs by sulforhodamine B assay relative to control; details: UACC-257, 48 h, read-out: Activity
[23] = tested on: OVCAR-8; assay: Cytotoxicity against human OVCAR8 cells assessed as cell growth at 10 uM after 48 hrs by sulforhodamine B assay relative to control; details: OVCAR-8, 48 h, read-out: Activity; in short: as §1
[24] = tested on: SK-MEL-2; assay: Cytotoxicity against human SK-MEL-2 cells assessed as cell growth at 10 uM after 48 hrs by sulforhodamine B assay relative to control; details: SK-MEL-2, 48 h, read-out: Activity; in short: as §1
[25] = tested on: U-251; assay: Cytotoxicity against human U251 cells assessed as cell growth at 10 uM after 48 hrs by sulforhodamine B assay relative to control; details: U-251, 48 h, read-out: Activity
[26] = tested on: EKVX; assay: Cytotoxicity against human EKVX cells assessed as cell growth at 10 uM after 48 hrs by sulforhodamine B assay relative to control; details: read-out: Activity; in short: as §1
[27] = tested on: HOP-92; assay: Cytotoxicity against human HOP92 cells assessed as cell growth at 10 uM after 48 hrs by sulforhodamine B assay relative to control; details: HOP-92, 48 h, read-out: Activity; in short: as §1
[28] = tested on: CAKI-1; assay: Cytotoxicity against human Caki1 cells assessed as cell growth at 10 uM after 48 hrs by sulforhodamine B assay relative to control; details: CAKI-1, 48 h, read-out: Activity; in short: as §1
[29] = tested on: SK-OV-3; assay: Cytotoxicity against human SKOV3 cells assessed as cell growth at 10 uM after 48 hrs by sulforhodamine B assay relative to control; details: SK-OV-3, 48 h, read-out: Activity; in short: as §1
[30] = tested on: RXF 393; assay: Cytotoxicity against human RXF393 cells assessed as cell growth at 10 uM after 48 hrs by sulforhodamine B assay relative to control; details: RXF 393, 48 h, read-out: Activity; in short: as §1
[31] = tested on: ACHN; assay: Cytotoxicity against human ACHN cells assessed as cell growth at 10 uM after 48 hrs by sulforhodamine B assay relative to control; details: read-out: Activity; in short: as §1
[32] = tested on: CCRF-CEM; assay: Cytotoxicity against human CCRF-CEM cells assessed as cell growth at 10 uM after 48 hrs by sulforhodamine B assay relative to control; details: read-out: Activity; in short: as §1
[33] = tested on: NCI-H322M; assay: Cytotoxicity against human NCI-H322M cells assessed as cell growth at 10 uM after 48 hrs by sulforhodamine B assay relative to control; details: read-out: Activity; in short: as §1
[34] = tested on: M14; assay: Cytotoxicity against human M14 cells assessed as cell growth at 10 uM after 48 hrs by sulforhodamine B assay relative to control; details: M14, 48 h, read-out: Activity; in short: as §1

| Structure (SMILES) | growth at 10 µM [1] | growth at 10 µM [2] | growth at 10 µM [3] | growth at 10 µM [4] | growth at 10 µM [5] | growth at 10 µM [6] | growth at 10 µM [7] | growth at 10 µM [8] | growth at 10 µM [9] | growth at 10 µM [10] | growth at 10 µM [11] | growth at 10 µM [12] | growth at 10 µM [13] | growth at 10 µM [14] | growth at 10 µM [15] | growth at 10 µM [16] | growth at 10 µM [17] | growth at 10 µM [18] | growth at 10 µM [19] | growth at 10 µM [20] | other results |
| --- | --- | --- | --- | --- | --- | --- | --- | --- | --- | --- | --- | --- | --- | --- | --- | --- | --- | --- | --- | --- | --- |
| COc1cc(/C=C/c2cc(Br)c3c(c2)C[C@@H]2C(C)(C)[C@H](O)CC[C@@]2(C)O3)cc(O)c1C/C=C(\C)CCC=C(C)C | 94.7% | 91.2% | 91.3% | 109% | 108% | 88.5% | 108% | 113% | 97.3% | 105% | 75% | 74.5% | 109% | 109% | 74.1% | 64.3% | 106% | 94.7% | 101% | 117% | growth at 10 µM [21]: 69.7%; growth at 10 µM [22]: 100%; growth at 10 µM [23]: 108%; growth at 10 µM [24]: 112%; growth at 10 µM [25]: 86.3%; growth at 10 µM [26]: 107%; growth at 10 µM [27]: 127%; growth at 10 µM [28]: 107%; growth at 10 µM [29]: 116%; growth at 10 µM [30]: 80.7%; growth at 10 µM [31]: 104%; growth at 10 µM [32]: 85.3%; growth at 10 µM [33]: 102%; growth at 10 µM [34]: 107% |
| COCc1cc(/C=C/c2cc(O)c(C/C=C(\C)CCC=C(C)C)c(OC)c2)cc2c1O[C@]1(C)CC[C@@H](O)C(C)(C)[C@H]1C2 | 104% | 89.9% | 105% | 133% | 193% | 97.1% | 105% | 127% | 123% | 100% | 65.9% | 47.9% | 106% | 120% | 70.4% | 82.8% | 118% | 140% | 96.2% | 120% | growth at 10 µM [21]: 78.2%; growth at 10 µM [22]: 116%; growth at 10 µM [23]: 103%; growth at 10 µM [24]: 109%; growth at 10 µM [25]: 83.6%; growth at 10 µM [26]: 118%; growth at 10 µM [27]: 108%; growth at 10 µM [28]: 118%; growth at 10 µM [29]: 145%; growth at 10 µM [30]: 88%; growth at 10 µM [31]: 103%; growth at 10 µM [32]: 81.9%; growth at 10 µM [33]: 167%; growth at 10 µM [34]: 117% |
